Activity calls are given as the source filed them. The calls are words filed in the database; no cut-off is given here.
What was measured:
[1] = target: L-lactate dehydrogenase B chain (Sus scrofa) (UniProt P00336); assay: Binding affinity to porcine heart LDH at 2.14 mM measured every 2 mins for 10 mins by dynamic light scattering analysis
In short: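 DLS on filtered samples of 80 μN phLDH, 4 μM NADH and 2.14 mM inhibitor in 100 mM sodium phosphate pH 7.2 at room temperature. Autocorrelation functions and particle size distributions collected every 2 min for 10 min.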

[2] = target: L-lactate dehydrogenase B chain (Sus scrofa) (UniProt P00336); assay: Inhibition of porcine heart LDH assessed as enzymatic hydride transfer lifetime using pyruvate as substrate and NADH as cofactor measured after 2 hrs by stopped flow spectrometric analysis (reference value: 3.73 +/- 0.0901 ms)
[3] = target: L-lactate dehydrogenase B chain (Sus scrofa) (UniProt P00336); assay: Inhibition of oxamate binding to porcine heart LDH assessed as emission maximum at 1000 uM using pyruvate as substrate and NADH as cofactor measured after 2 hrs by fluorescence spectra analysis (reference value: 452.9 +/- 0.3 nanometer)
[4] = target: L-lactate dehydrogenase B chain (Sus scrofa) (UniProt P00336); assay: Inhibition of oxamate binding to porcine heart LDH assessed as relative fluorescence intensity at 1000 uM using pyruvate as substrate and NADH as cofactor measured after 2 hrs by fluorescence spectra analysis (reference value: 0.775 +/- 0.013 a.u.)
[5] = target: L-lactate dehydrogenase B chain (Sus scrofa) (UniProt P00336); assay: Inhibition of oxamate binding to porcine heart LDH assessed as relative fluorescence intensity at 35 uM using pyruvate as substrate and NADH as cofactor measured after 2 hrs by fluorescence spectra analysis (reference value: 0.775 +/- 0.013 a.u.)
[6] = target: L-lactate dehydrogenase B chain (Sus scrofa) (UniProt P00336); assay: Inhibition of oxamate binding to porcine heart LDH assessed as relative fluorescence intensity at 6 uM using pyruvate as substrate and NADH as cofactor measured after 2 hrs by fluorescence spectra analysis (reference value: 0.775 +/- 0.013 a.u.)
[7] = target: L-lactate dehydrogenase B chain (Sus scrofa) (UniProt P00336); assay: Inhibition of oxamate binding to porcine heart LDH assessed as emission maximum at 6 uM using pyruvate as substrate and NADH as cofactor measured after 2 hrs by fluorescence spectra analysis (reference value: 452.9 +/- 0.36 nanometer)
[8] = target: L-lactate dehydrogenase B chain (Sus scrofa) (UniProt P00336); assay: Inhibition of oxamate binding to porcine heart LDH assessed as emission maximum at 35 uM using pyruvate as substrate and NADH as cofactor measured after 2 hrs by fluorescence spectra analysis (reference value: 452.9 +/- 0.3 nanometer)
[9] = target: L-lactate dehydrogenase B chain (Sus scrofa) (UniProt P00336); assay: Inhibition of oxamate binding to porcine heart LDH assessed as emission maximum at 961 uM using pyruvate as substrate and NADH as cofactor measured after 2 hrs by fluorescence spectra analysis (reference value: 452.9 +/- 0.3 nanometer)
[10] = target: L-lactate dehydrogenase B chain (Sus scrofa) (UniProt P00336); assay: Inhibition of oxamate binding to porcine heart LDH assessed as relative fluorescence intensity at 961 uM using pyruvate as substrate and NADH as cofactor measured after 2 hrs by fluorescence spectra analysis (reference value: 0.775 +/- 0.013 a.u.)
[11] = target: L-lactate dehydrogenase B chain (Sus scrofa) (UniProt P00336); assay: Activation of porcine heart LDH at 1 mM using pyruvate as substrate and NADH as cofactor measured after 2 hrs by stopped-flow spectrometric method relative to control
In short: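 Pig heart LDH buffer-exchanged into 100 mM sodium phosphate pH 7.2, then preincubated 2 h at 4 °C with inhibitor. Final: 5 nN enzyme, 100 μM NADH, 300 μM sodium pyruvate, 37 °C. Stopped-flow mixing of enzyme:NADH:inhibitor with pyruvate, NADH loss read at 340 nm. Initial rates are linear fits averaged over five shots and expressed relative to uninhibited enzyme.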

CC(=O)Nc1cccc(O)c1 [12] = assay: (§1) Mixed inhibition of porcine heart LDH assessed as apparent Km for substrate at 10 uM using pyruvate as substrate and NADH as cofactor measured after 2 hrs by Michaelis-Menten plot analysis (reference value: 73 +/- 10 uM); settings: Sus scrofa
NC(=O)c1cc(O)cc(O)c1 [13] = assay: as §1; settings: Sus scrofa
CC(=O)Nc1cccc(O)c1 [14] = assay: (§2) Mixed inhibition of porcine heart LDH assessed as apparent Km for substrate at 25 uM using pyruvate as substrate and NADH as cofactor measured after 2 hrs by Michaelis-Menten plot analysis (reference value: 73 +/- 10 uM); settings: Sus scrofa
NC(=O)c1cc(O)cc(O)c1 [15] = assay: as §2; settings: Sus scrofa
CC(=O)Nc1cccc(O)c1 [16] = assay: (§3) Mixed inhibition of porcine heart LDH assessed as apparent Km for substrate at 50 uM using pyruvate as substrate and NADH as cofactor measured after 2 hrs by Michaelis-Menten plot analysis (reference value: 73 +/- 10 uM); settings: Sus scrofa
NC(=O)c1cc(O)cc(O)c1 [17] = assay: as §3; settings: Sus scrofa
CC(=O)Nc1cccc(O)c1 [18] = assay: (§4) Mixed inhibition of porcine heart LDH assessed as apparent Km for substrate at 100 uM using pyruvate as substrate and NADH as cofactor measured after 2 hrs by Michaelis-Menten plot analysis (reference value: 73 +/- 10 uM); settings: Sus scrofa
NC(=O)c1cc(O)cc(O)c1 [19] = assay: as §4; settings: Sus scrofa
CC(=O)Nc1cccc(O)c1 [20] = assay: (§5) Mixed inhibition of porcine heart LDH assessed as apparent Km for substrate at 300 uM using pyruvate as substrate and NADH as cofactor measured after 2 hrs by Michaelis-Menten plot analysis (reference value: 73 +/- 10 uM); settings: Sus scrofa
NC(=O)c1cc(O)cc(O)c1 [21] = assay: as §5; settings: Sus scrofa
CC(=O)Nc1cccc(O)c1 [22] = assay: Mixed inhibition of porcine heart LDH assessed as substrate Kcat at 10 uM using pyruvate as substrate and NADH as cofactor measured after 2 hrs by Michaelis-Menten plot analysis (reference value: 232 +/- 13 /sec); settings: Sus scrofa
CC(=O)Nc1cccc(O)c1 [23] = assay: Mixed inhibition of porcine heart LDH assessed as substrate Kcat at 25 uM using pyruvate as substrate and NADH as cofactor measured after 2 hrs by Michaelis-Menten plot analysis (reference value: 232 +/- 13 /sec); settings: Sus scrofa
CC(=O)Nc1cccc(O)c1 [24] = assay: Mixed inhibition of porcine heart LDH assessed as substrate Kcat at 50 uM using pyruvate as substrate and NADH as cofactor measured after 2 hrs by Michaelis-Menten plot analysis (reference value: 232 +/- 13 /sec); settings: Sus scrofa
CC(=O)Nc1cccc(O)c1 [25] = assay: Mixed inhibition of porcine heart LDH assessed as substrate Kcat at 100 uM using pyruvate as substrate and NADH as cofactor measured after 2 hrs by Michaelis-Menten plot analysis (reference value: 232 +/- 13 /sec); settings: Sus scrofa
CC(=O)Nc1cccc(O)c1 [26] = assay: Mixed inhibition of porcine heart LDH assessed as substrate Kcat at 300 uM using pyruvate as substrate and NADH as cofactor measured after 2 hrs by Michaelis-Menten plot analysis (reference value: 232 +/- 13 /sec); settings: Sus scrofa
CC(=O)Nc1cccc(O)c1 [27] = assay: Non-competitive inhibition of porcine heart LDH assessed as Kcat for cofactor at 50 uM using pyruvate as substrate and NADH as cofactor measured after 2 hrs by Michaelis-Menten plot analysis (reference value: 221 +/- 10 /sec); settings: Sus scrofa
CC(=O)Nc1cccc(O)c1 [28] = assay: Non-competitive inhibition of porcine heart LDH assessed as Kcat for cofactor at 300 uM using pyruvate as substrate and NADH as cofactor measured after 2 hrs by Michaelis-Menten plot analysis (reference value: 221 +/- 10 /sec); settings: Sus scrofa
CC(=O)Nc1cccc(O)c1 [29] = assay: Non-competitive inhibition of porcine heart LDH assessed as apparent Km for cofactor at 50 uM using pyruvate as substrate and NADH as cofactor measured after 2 hrs by Michaelis-Menten plot analysis (reference value: 8 +/- 2 uM); settings: Sus scrofa
CC(=O)Nc1cccc(O)c1 [30] = assay: Non-competitive inhibition of porcine heart LDH assessed as apparent Km for cofactor at 300 uM using pyruvate as substrate and NADH as cofactor measured after 2 hrs by Michaelis-Menten plot analysis (reference value: 8 +/- 2 uM); settings: Sus scrofa
NC(=O)c1cc(O)cc(O)c1 [31] = assay: Mixed inhibition of porcine heart LDH assessed as substrate Kcat at 10 uM using pyruvate as substrate and NADH as cofactor measured after 2 hrs by Michaelis-Menten plot analysis (reference value: 319 +/- 8 /sec); settings: Sus scrofa
NC(=O)c1cc(O)cc(O)c1 [32] = assay: Mixed inhibition of porcine heart LDH assessed as substrate Kcat at 25 uM using pyruvate as substrate and NADH as cofactor measured after 2 hrs by Michaelis-Menten plot analysis (reference value: 319 +/- 8 /sec); settings: Sus scrofa
NC(=O)c1cc(O)cc(O)c1 [33] = assay: Mixed inhibition of porcine heart LDH assessed as substrate Kcat at 50 uM using pyruvate as substrate and NADH as cofactor measured after 2 hrs by Michaelis-Menten plot analysis (reference value: 319 +/- 8 /sec); settings: Sus scrofa
NC(=O)c1cc(O)cc(O)c1 [34] = assay: Mixed inhibition of porcine heart LDH assessed as substrate Kcat at 100 uM using pyruvate as substrate and NADH as cofactor measured after 2 hrs by Michaelis-Menten plot analysis (reference value: 319 +/- 8 /sec); settings: Sus scrofa
NC(=O)c1cc(O)cc(O)c1 [35] = assay: Mixed inhibition of porcine heart LDH assessed as substrate Kcat at 300 uM using pyruvate as substrate and NADH as cofactor measured after 2 hrs by Michaelis-Menten plot analysis (reference value: 319 +/- 8 /sec); settings: Sus scrofa

Chain of L-lactate dehydrogenase B chain (Sus scrofa) (P00336 whole entry): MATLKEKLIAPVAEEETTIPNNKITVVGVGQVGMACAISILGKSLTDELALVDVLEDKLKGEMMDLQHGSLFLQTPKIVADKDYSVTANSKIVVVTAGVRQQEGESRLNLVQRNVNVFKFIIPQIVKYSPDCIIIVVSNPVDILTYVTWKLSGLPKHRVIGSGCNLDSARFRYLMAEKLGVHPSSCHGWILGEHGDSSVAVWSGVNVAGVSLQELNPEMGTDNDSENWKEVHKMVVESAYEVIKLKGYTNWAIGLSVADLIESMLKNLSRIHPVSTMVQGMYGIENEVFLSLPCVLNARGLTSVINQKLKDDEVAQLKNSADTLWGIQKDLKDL
Chain of L-lactate dehydrogenase B chain (Sus scrofa), P00336 (P00336 whole entry): as above

Question: What does the source list for `CC(=O)Nc1cccc(O)c1`?
Answer: Activity [1]: Active; TIME [2]: 1.09e-06 h; Activity [3]: 449 nm; RFU [4]: 0.793 a.u.

Question: For `CC(=O)Nc1ccccc1`, which Activity [1] is on record?
Answer: Active

Question: Which RFU [5] does the source give for `NC(=O)c1cc(O)cc(O)c1` here?
Answer: 0.759 a.u.

Question: And the RFU [6]?
Answer: 0.764 a.u.

Question: What about the Activity [1] of the same compound?
Answer: Active

Question: What about the Activity [7] of the same compound?
Answer: 453 nm

Question: What about the Activity [8] of the same compound?
Answer: 453 nm

Question: What about the Activity [9] of the same compound?
Answer: 455 nm

Question: What about the RFU [10] of the same compound?
Answer: 0.773 a.u.

Question: For `N[C@@H](Cc1c[nH]c2ccccc12)C(=O)O`, which Activity [11] is on record?
Answer: < 24%

Question: For “L-lactate dehydrogenase B chain (Sus scrofa), P00336”, which Km (CC(=O)Nc1cccc(O)c1 [12]) is on record?
Answer: 98 µM

Question: What about the Km (NC(=O)c1cc(O)cc(O)c1 [13]) of the same compound?
Answer: 87 µM

Question: And the Km (CC(=O)Nc1cccc(O)c1 [14])?
Answer: 98 µM

Question: What about the Km (NC(=O)c1cc(O)cc(O)c1 [15]) of the same compound?
Answer: 90 µM

Question: And the Km (CC(=O)Nc1cccc(O)c1 [16])?
Answer: 155 µM

Question: And the Km (NC(=O)c1cc(O)cc(O)c1 [17])?
Answer: 102 µM

Question: And the Km (CC(=O)Nc1cccc(O)c1 [18])?
Answer: 163 µM

Question: And the Km (NC(=O)c1cc(O)cc(O)c1 [19])?
Answer: 116 µM

Question: And the Km (CC(=O)Nc1cccc(O)c1 [20])?
Answer: 133 µM

Question: What about the Km (NC(=O)c1cc(O)cc(O)c1 [21]) of the same compound?
Answer: 111 µM

Question: And the kcat (CC(=O)Nc1cccc(O)c1 [22])?
Answer: 211 s⁻¹

Question: What about the kcat (CC(=O)Nc1cccc(O)c1 [23]) of the same compound?
Answer: 190 s⁻¹

Question: And the kcat (CC(=O)Nc1cccc(O)c1 [24])?
Answer: 175 s⁻¹

Question: And the kcat (CC(=O)Nc1cccc(O)c1 [25])?
Answer: 211 s⁻¹

Question: And the kcat (CC(=O)Nc1cccc(O)c1 [26])?
Answer: 132 s⁻¹

Question: And the kcat (CC(=O)Nc1cccc(O)c1 [27])?
Answer: 190 s⁻¹

Question: What about the kcat (CC(=O)Nc1cccc(O)c1 [28]) of the same compound?
Answer: 191 s⁻¹

Question: And the Km (CC(=O)Nc1cccc(O)c1 [29])?
Answer: 7 µM

Question: What about the Km (CC(=O)Nc1cccc(O)c1 [30]) of the same compound?
Answer: 7 µM

Question: And the kcat (NC(=O)c1cc(O)cc(O)c1 [31])?
Answer: 281 s⁻¹

Question: And the kcat (NC(=O)c1cc(O)cc(O)c1 [32])?
Answer: 229 s⁻¹

Question: What about the kcat (NC(=O)c1cc(O)cc(O)c1 [33]) of the same compound?
Answer: 242 s⁻¹

Question: And the kcat (NC(=O)c1cc(O)cc(O)c1 [34])?
Answer: 216 s⁻¹

Question: And the kcat (NC(=O)c1cc(O)cc(O)c1 [35])?
Answer: 176 s⁻¹

Reference: ChEMBL document CHEMBL4257555, “Small molecule cores demonstrate non-competitive inhibition of lactate dehydrogenase” (Medchemcomm, 2018)
